Source: PubChem (several laboratories)
Most compounds without a hit are left out; they make up all but 2.3% or so of the library.
NR2F2 inh: NR2F2 transcriptional activity inhibitors, primary screen, cell-based, luciferase reporter, HEK293T, luminescence; 370,000 compounds, 0.7% hits; COUP transcription factor 2 (Homo sapiens), P24468; inhibition, % at 8.6 µM; HEK293T NGFI-A luciferase reporter;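 active means inhibition above a per-plate cutoff, mean inhibition of test wells between control levels plus 3 SD, cut at about 38% in these data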;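 further: cells cotransfected with COUP-TFII expression vector driving the NGFI-A reporter; 0% = median of COUP-TF2 test wells and 100% = reporter-only cells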
NR2E3 ag-1: NR2E3 agonists in two-hybrid cells, primary screen, cell-based, luminescence, CHO-S, Gal4-NCOR/VP16-NR2E3. 360,000 compounds, 0.35% hits. inhibition of corepressor binding, % at 3.98 µM. luciferase;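 active means inhibition above the mean of all tested compounds plus 3 SD, cut at about 70% in these data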;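 further: 0% = DMSO with NR2E3 transfected cells and 100% = cells lacking NR2E3 construct; higher means lower luciferase signal from less NR2E3 corepressor binding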
CHT PAM: CHT positive allosteric modulators, primary screen, cell-based, membrane potential dye, choline EC20 | B-score at 10 µM | 310,000 compounds, 0.49% hits | High affinity choline transporter 1 (Homo sapiens), Q9GZV3 | CHT-expressing cells; stronger effect = higher value; LV-AA mutant CHT in HEK293 cells;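 active means initial fluorescence not abnormally high and integrated response B-score, plate-corrected, over 3 SD above library mean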
NR2E3 ag-2: inhibitors of NR2E3-RetCOR corepressor binding, primary screen, NR2E3 agonist project, biochemical, TR-FRET, GST-NR2E3, biotin-RetCOR; Photoreceptor-specific nuclear receptor (Homo sapiens), Q9Y5X4; 1536-well; inhibition of corepressor binding, % at 4.78 µM; 320,000 compounds, 0.12% hits;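 active means percent inhibition above the cutoff of mean plus 3 SD of all tested compounds, set per screening campaign, cut at about 20% in these data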;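 further: 0% = DMSO wells and 100% = biotin wells as full block of FRET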
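System: GST-tagged NR2E3 plus biotinylated RetCOR corepressor; Amount: 1.35 nM GST-tagged NR2E3 final; Dosing: single nominal compound dose of 4.8 µM; Schedule: 5 h incubation at 4 °C; Technique: TR-FRET with europium anti-GST and streptavidin-D2, 340 nm excitation; Controls: biotin wells as high control, 0.6% DMSO wells as low control.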
GalR3 antagonist: GalR3 antagonists in HEK293 cells, primary screen, cell-based, fluorescence readout; AID 651719, 2012; Galanin receptor type 3 (Homo sapiens), O60755; HEK293 GalR3-CNG cAMP membrane potential fluorescence; galR3 body fused to GalR1 C-terminus; inhibition, % at 3 µM; 360,000 compounds, 0.44% hits;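 active means inhibition above the screen-wide average plus 3 SD, cut at about 13% in these data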;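 further: forskolin and galanin both at EC90 stimulate the cells; cAMP rise reported by CNG channel membrane potential dye signal; 0% = forskolin plus galanin with DMSO and 100% = forskolin alone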
Target sequence (O60755 1-299 limits assumed): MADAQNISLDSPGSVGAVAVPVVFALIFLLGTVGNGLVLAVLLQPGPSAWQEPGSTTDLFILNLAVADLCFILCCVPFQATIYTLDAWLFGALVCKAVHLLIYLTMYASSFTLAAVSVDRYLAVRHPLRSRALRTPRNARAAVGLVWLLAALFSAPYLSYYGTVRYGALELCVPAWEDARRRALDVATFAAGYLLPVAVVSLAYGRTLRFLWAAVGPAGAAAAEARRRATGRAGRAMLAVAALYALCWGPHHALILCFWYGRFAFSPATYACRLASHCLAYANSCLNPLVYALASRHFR
CHT block: inhibitors of human choline transporter CHT; B-score at 10 µM; 310,000 compounds, 0.86% hits; CHT-expressing cells, membrane potential dye, choline response; stronger effect = lower value; AID 488975, 2010; High affinity choline transporter 1 (Homo sapiens), Q9GZV3;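 active means B-score over 3 SD under the library average, and starting fluorescence ratio not unusually high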;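 further: choline stimulus applied at its EC90 after an EC20 pre-addition; B-score computed on integrated fluorescence ratio after choline addition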
CHT block conf: CHT inhibitors, confirmation, cell-based, membrane potential dye, duplicate; CHT activity remaining % of control (stronger effect = lower value), % at 10 µM; shares compounds with CHT block; 2,400 compounds, 70% hits; CHT-expressing cells, choline membrane potential dye; LV-to-AA substituted CHT, HEK293 cells;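 active means choline transporter activity left, mean of duplicates at 10 µM, below buffer-only control mean minus 3 SD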;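 further: depolarization triggered by choline at its EC90 following an EC20 pre-addition; 0% = hemicholinium-3 full block and 100% = buffer-only control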
HEK293 CHT ctr: membrane potential effects in parental HEK293, counter-screen for CHT inhibitor project, cell-based, membrane potential dye. shares compounds with CHT block. choline response; active = decrease or increase beyond buffer ±3SD. membrane potential ratio readout (active if shifted either direction beyond buffer ±3SD; no single direction) at 10 µM. 2,400 compounds, 4% hits. AID 493222, 2011;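 further: parental cells lack the transporter so any hit is non-specific; ratio is peak minus trough fluorescence over baseline after EC90 choline challenge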
Starred values were filed as active, the others as inactive; i = inactive; . = not tested or not shown.

SMILES	NR2F2 inh	NR2E3 ag-1	CHT PAM	NR2E3 ag-2	GalR3 antagonist	CHT block	CHT block conf	HEK293 CHT ctr
O=[N+]([O-])c1ccc(N2CCCCC2)nc1	-20	4	i	-2	-2	-5.8*	60%*	i
CCOC(=O)[C@@]12CN(C(=O)OC(C)(C)C)CC=C1N(Cc1ccc(OC)cc1)C(=O)[C@H]2CC(=O)NCc1ccc(C)o1	-14	.	.	.	.	.	.	.
CC1CCC(NC(=O)c2cccc(S(=O)(=O)N3CCN(c4ccc(F)cc4)CC3)c2)CC1 (stereo not given)	-13	-26	i	2	-5	-5.6*	i	i
Cc1ccc(-n2c(C)cc(C3=NNC(=NC4CC4)SC3)c2C)cc1C	22	-46	i	4	5	-6.3*	i	i
Fc1ccc(-c2nnc(SCc3ncc(-c4ccccc4)o3)n2CC2CCCO2)cc1 (stereo not given)	-7	-18	i	-1	-2	-5.9*	i	i
CCOC(=O)Cn1cc(CN2C(C(=O)OC)CN(Cc3ccc(F)cc3)CCS2(=O)=O)nn1 (stereo not given)	-10	.	.	.	.	.	.	.
CCOC(=O)c1cnc2c(Cl)cccc2c1NCCN1CCOCC1	-9	-19	i	3	-2	-5.8*	i	2.8*
Cc1nnc(SCc2cnc(-c3ccc(C(C)C)cc3)s2)n1C	-26	-125	i	0	-5	-12*	49%*	i
CCOC(=O)Cc1nc(N2CCCN(C(C)=O)CC2)c2c(C)c(C(=O)OCC)sc2n1	10	.	.	.	.	.	.	.
COc1ccc2c(c1OC)C(=O)N1c3ccccc3C(=O)N(c3ccccc3)C21 (stereo not given)	2	28	i	-1	-2	-8.5*	i	i
COc1ccc(C2C(C(=O)Nc3ccc(Cl)c(Cl)c3)CCC(=O)N2c2ccc(OC)cc2)cc1 (stereo not given)	-16	.	.	.	.	.	.	.
Cc1c(C)c2cc(Cl)c(OCC(=O)Nc3ccccn3)cc2oc1=O	-18	-34	.	.	-6	.	.	.
COc1ccc(N2CCN(c3oc(Cc4ccccc4)nc3C#N)CC2)cc1	10	-41	i	2	-7	i	.	.
COc1ccc(CCNc2cc(N3CCN(C(=O)c4ccc(C)cc4)CC3)ccc2[N+](=O)[O-])cc1OC	.	.	i	1	.	i	.	.
O=C1CCC([N+](=O)[O-])C(c2ccc3c(c2)OCO3)N1 (stereo not given)	-2	-3	i	5	-3	-12*	i	i
CCOC(=O)[C@]12CCCC3=C1N(CCC3)C(=O)[C@@H](CC(=O)N1CCCCC1)C2	-4	.	.	.	.	.	.	.
CCOc1cc(N2CCOCC2)c(OCC)cc1NC(=O)Cc1ccccc1	-18	-9	i	0	-6	-8.6*	57%*	i
O=C(CN(C(=O)OCC1c2ccccc2-c2ccccc21)[C@@H](Cc1ccccc1)C(=O)O)OCc1ccc(C(=O)NCc2ccccc2)cc1	-5	.	.	.	.	.	.	.
COc1ccc(CN2CCC(CNC(=O)Nc3ccc(Cl)cc3)CC2)cc1	-6	.	.	.	.	.	.	.
COC(=O)C1CN(Cc2cn(Cc3ccc(OC)cc3)nn2)CCS(=O)(=O)N1Cc1ccc(F)cc1 (stereo not given)	10	.	.	.	.	.	.	.
Cc1cccc(-c2ncc(CN3CCN(CCC(C)C)C(CCO)C3)cn2)c1 (stereo not given)	0	-4	i	5	-2	-5.8*	i	i
O=C(Nc1ccc(S(=O)(=O)N2CCOCC2)cc1)c1ccc(Cl)cc1Cl	18	18	i	2	-8	-6.4*	43%*	i
CC(C)CNc1cccc2c1S(=O)(=O)N(Cc1cn(Cc3cccc(C(F)(F)F)c3)nn1)Cc1ccccc1O2	14	.	.	.	.	.	.	.
CS(=O)(=O)C1=NSC2=NC(=O)/C(=C\c3ccc(OS(=O)(=O)c4ccccc4)cc3)C(=N)N21	-15	-37	i	3	-4	-6.6*	58%*	i
COc1ccc(C(C)c2cn(C)c3ccccc23)cc1 (stereo not given)	1	.	.	.	.	.	.	.
SMILES	NR2F2 inh	NR2E3 ag-1	CHT PAM	NR2E3 ag-2	GalR3 antagonist	CHT block	CHT block conf	HEK293 CHT ctr
CCCCn1c(N)c(N(CC)C(=O)CSCC(=O)Nc2ccc(OC)cc2)c(=O)[nH]c1=O	-6	1	i	-1	0	i	.	.
Cc1ccc2c(c1)C(c1ccccc1)N(C(=O)c1ccccc1[N+](=O)[O-])CC(=O)N2 (stereo not given)	9	-19	i	.	-11	i	.	.
CCOC(=O)c1cc(C(=O)NC(C)c2ccccc2)c(C)[nH]c1=O (stereo not given)	-17	9	i	0	-6	-7.4*	14%*	i
CC(C)Sc1nc2ccc(Br)cc2[nH]1	4	-11	i	4	0	-5.5*	i	i
CN1CCN(c2ccc(NC(=O)c3ccc(Cl)cc3Cl)cc2)CC1	-41	-54	i	0	-1	-6.4*	41%*	i
C#CCOCCOCCOCCNc1nc(N2CCN(C(=O)CCCCCCCCCCNC(=O)[C@H]([C@@H](C)CC)n3cc(CCCCCN)nn3)CC2)nc(N2CCN(C(=O)CCCCCCCCCCNC(=O)[C@H]([C@@H](C)CC)n3cc(CCCCN=C(N)N)nn3)CC2)n1	.	25	i	2	.	i	.	.
Cc1cc(=O)[nH]c(SCC(=O)Nc2ccc(F)cc2)c1C#N	-4	-12	i	4	-3	-10*	62%*	i
COc1ccc(C2C(C(=O)Nc3ccc(F)cc3)CCC(=O)N2c2ccc(OC)cc2)cc1 (stereo not given)	-7	.	.	.	.	.	.	.
Cc1ccccc1CC1(CO)CCCN(Cc2nc(-c3cccs3)oc2C)C1 (stereo not given)	2	-3	i	1	-2	-6.7*	i	i
CC(=O)NCCc1ccc(O)cc1	-1	-21	i	1	-6	i	.	.
Cc1ccc(NC(=O)Cc2ccc(-c3ccccc3)cc2)nc1	-10	66	i	0	-6	i	.	.
O=C(Nc1nc2ccc(F)cc2s1)C1=COCCO1	12	-70	i	3	-5	i	.	.
COC(=O)C1CN(Cc2cn(Cc3ccc(C)cc3)nn2)CCS(=O)(=O)N1Cc1ccc(Cl)cc1 (stereo not given)	10	.	.	.	.	.	.	.
